Laboratory results published in ChEMBL document CHEMBL4184148 (Bioorg Med Chem Lett, 2017).

Columns and labels:
[1] = biological target: Rhodopsin kinase GRK7 (Homo sapiens) (UniProt Q8WTQ7); test: Binding affinity to wild-type human full length GRK7 (M1 to L553 residues) expressed in HEK293 cells at 1 uM by Kinomescan method relative to control; format: cell-based
Method in brief: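 Run as one kinome-wide competition binding panel with each compound at a single fixed concentration. Results were plotted as a kinome-wide selectivity map.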

[2] = biological target: Tyrosine-protein kinase BTK (Homo sapiens) (UniProt Q06187); test: Binding affinity to wild-type human full length BTK (M1 to S659 residues) expressed in HEK293 cells at 1 uM by Kinomescan method relative to control; format: cell-based
[3] = tested on: Phosphatidylinositol 4,5-bisphosphate 3-kinase catalytic subunit alpha isoform (Homo sapiens), P42336 [H1047Y]; test: Binding affinity to human partial length PIK3CA H1047Y mutant (R108 to N1068 residues) expressed in HEK293 cells at 1 uM by Kinomescan method relative to control; format: cell-based
[4] = biological target: Wee1-like protein kinase (Homo sapiens) (UniProt P30291); test: Binding affinity to wild-type human partial length WEE1 (M291 to K575 residues) expressed in Escherichia coli BL21 at 1 uM by Kinomescan method relative to control
[5] = biological target: Serine/threonine-protein kinase PAK 1 (Homo sapiens) (UniProt Q13153); test: Binding affinity to wild-type human partial length PAK1 (S149 to H545 residues) expressed in Escherichia coli BL21 at 1 uM by Kinomescan method relative to control
[6] = biological target: Serine/threonine-protein kinase 38 (Homo sapiens) (UniProt Q15208); test: Binding affinity to wild-type human partial length NDR1 (N33 to E449 residues) expressed in HEK293 cells at 1 uM by Kinomescan method relative to control; format: cell-based
[7] = biological target: Proto-oncogene tyrosine-protein kinase ROS (Homo sapiens) (UniProt P08922); test: Binding affinity to wild-type human partial length ROS1 (A1921 to N2240 residues) expressed in Escherichia coli BL21 at 1 uM by Kinomescan method relative to control
[8] = biological target: Serine/threonine-protein kinase PAK 2 (Homo sapiens) (UniProt Q13177); test: Binding affinity to wild-type human partial length PAK2 (P151 to R525 residues) expressed in Escherichia coli BL21 at 1 uM by Kinomescan method relative to control
[9] = biological target: Hormonally up-regulated neu tumor-associated kinase (Homo sapiens) (UniProt P57058); test: Binding affinity to wild-type human partial length HUNK (A31 to K354 residues) expressed in Escherichia coli BL21 at 1 uM by Kinomescan method relative to control
[10] = biological target: Serine/threonine-protein kinase SIK2 (Homo sapiens) (UniProt Q9H0K1); test: Binding affinity to wild-type human full length SIK2 (M1 to N926 residues) expressed in Escherichia coli BL21 at 1 uM by Kinomescan method relative to control
Method in brief: (§1)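 Kinome-wide competition binding panel run by an outside provider, with each compound tested at a single concentration. Activity is read against the kinase panel.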

[11] = tested on: ALK tyrosine kinase receptor (Homo sapiens), Q9UM73 [C1156Y]; test: Binding affinity to wild-type human partial length ALK C1156Y mutant (I1088 to E1409 residues) expressed in HEK293 cells at 1 uM by Kinomescan method relative to control; format: cell-based
[12] = biological target: Protein kinase C delta type (Homo sapiens) (UniProt Q05655); test: Binding affinity to wild-type human partial length PRKCD (Q328 to D676 residues) expressed in Escherichia coli BL21 at 1 uM by Kinomescan method relative to control
[13] = biological target: 5'-AMP-activated protein kinase catalytic subunit alpha-1 (Homo sapiens) (UniProt Q13131); test: Binding affinity to wild-type human partial length AMPK alpha1 (M1 to E306 residues) expressed in Escherichia coli BL21 at 1 uM by Kinomescan method relative to control; method in brief: as §1
[14] = biological target: Serine/threonine-protein kinase 32A (Homo sapiens) (UniProt Q8WU08); test: Binding affinity to wild-type human full length YANK1 (M1 to L396 residues) expressed in HEK293 cells at 1 uM by Kinomescan method relative to control; format: cell-based; method in brief: as §1
[15] = biological target: Homeodomain-interacting protein kinase 4 (Homo sapiens) (UniProt Q8NE63); test: Binding affinity to wild-type human partial length HIPK4 (M1 to V384 residues) expressed in Escherichia coli BL21 at 1 uM by Kinomescan method relative to control
[16] = biological target: Mitogen-activated protein kinase kinase kinase 4 (Homo sapiens) (UniProt Q9Y6R4); test: Binding affinity to wild-type human partial length MAP3K4 (G1319 to E1608 residues) expressed in Escherichia coli BL21 at 1 uM by Kinomescan method relative to control
[17] = biological target: Mitogen-activated protein kinase kinase kinase 3 (Homo sapiens) (UniProt Q99759); test: Binding affinity to wild-type human partial length MAP3K3 (E320 to Y626 residues) expressed in HEK293 cells at 1 uM by Kinomescan method relative to control; format: cell-based
[18] = biological target: Mitogen-activated protein kinase 10 (Homo sapiens) (UniProt P53779); test: Binding affinity to wild-type human partial length JNK3 (V28 to Q422 residues) expressed in HEK293 cells at 1 uM by Kinomescan method relative to control; format: cell-based
[19] = biological target: STE20-like serine/threonine-protein kinase (Homo sapiens) (UniProt Q9H2G2); test: Binding affinity to wild-type human partial length SLK (S14 to A307 residues) expressed in Escherichia coli BL21 at 1 uM by Kinomescan method relative to control
[20] = tested on: Epidermal growth factor receptor (Homo sapiens), P00533 [UNDEFINED MUTATION]; test: Binding affinity to human partial length EGFR L747-S752del/P753S mutant expressed in Escherichia coli BL21 at 1 uM by Kinomescan method relative to control
[21] = tested on: Phosphatidylinositol 4,5-bisphosphate 3-kinase catalytic subunit alpha isoform (Homo sapiens), P42336 [Q546K]; test: Binding affinity to human partial length PIK3CA Q546K mutant (R108 to N1068 residues) expressed in HEK293 cells at 1 uM by Kinomescan method relative to control; format: cell-based
[22] = biological target: Tyrosine-protein kinase Blk (Homo sapiens) (UniProt P51451); test: Binding affinity to wild-type human partial length BLK (G211 to L503 residues) expressed in Escherichia coli BL21 at 1 uM by Kinomescan method relative to control
[23] = biological target: Tyrosine-protein kinase ABL1 (Homo sapiens) (UniProt P00519); test: Binding affinity to wild-type human phosphorylated ABL1 (S229 to K512 residues) expressed in HEK293 cells at 1 uM by Kinomescan method relative to control; format: cell-based
[24] = biological target: NUAK family SNF1-like kinase 1 (Homo sapiens) (UniProt O60285); test: Binding affinity to wild-type human partial length ARK5 (E25 to I332 residues) expressed in Escherichia coli BL21 at 1 uM by Kinomescan method relative to control; method in brief: as §1
[25] = biological target: Epidermal growth factor receptor (Homo sapiens) (UniProt P00533); test: Binding affinity to human partial length EGFR E746-A750del mutant expressed in Escherichia coli BL21 at 1 uM by Kinomescan method relative to control

Sequence of Serine/threonine-protein kinase SIK2 (Homo sapiens) (Q9H0K1 whole entry, looked up, the tested form may be a part): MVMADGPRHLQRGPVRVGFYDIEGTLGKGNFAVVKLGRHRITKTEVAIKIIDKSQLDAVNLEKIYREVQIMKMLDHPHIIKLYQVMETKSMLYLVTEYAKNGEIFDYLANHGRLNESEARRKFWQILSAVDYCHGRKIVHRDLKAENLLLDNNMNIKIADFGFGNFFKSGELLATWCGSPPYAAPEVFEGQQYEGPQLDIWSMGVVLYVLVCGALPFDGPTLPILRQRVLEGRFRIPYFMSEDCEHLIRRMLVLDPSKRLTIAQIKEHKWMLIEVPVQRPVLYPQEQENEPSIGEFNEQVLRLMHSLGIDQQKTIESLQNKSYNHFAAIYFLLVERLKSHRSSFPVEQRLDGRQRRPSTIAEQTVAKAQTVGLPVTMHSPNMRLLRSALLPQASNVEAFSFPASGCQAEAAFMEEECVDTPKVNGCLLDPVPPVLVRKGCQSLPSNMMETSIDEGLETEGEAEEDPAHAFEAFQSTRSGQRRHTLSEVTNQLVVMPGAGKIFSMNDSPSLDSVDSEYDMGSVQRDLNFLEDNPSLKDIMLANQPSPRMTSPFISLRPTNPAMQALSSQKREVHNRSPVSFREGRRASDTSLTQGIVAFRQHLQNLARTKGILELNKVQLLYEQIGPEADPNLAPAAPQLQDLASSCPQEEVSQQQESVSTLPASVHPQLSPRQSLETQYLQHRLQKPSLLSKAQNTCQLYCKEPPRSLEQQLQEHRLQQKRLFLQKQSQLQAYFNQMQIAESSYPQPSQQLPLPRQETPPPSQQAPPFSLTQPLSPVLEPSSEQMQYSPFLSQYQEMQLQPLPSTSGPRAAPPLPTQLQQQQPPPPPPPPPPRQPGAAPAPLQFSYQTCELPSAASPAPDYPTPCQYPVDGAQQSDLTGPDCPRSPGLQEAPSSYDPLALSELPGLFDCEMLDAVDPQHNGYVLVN
Sequence of Phosphatidylinositol 4,5-bisphosphate 3-kinase catalytic subunit alpha isoform (Homo sapiens), P42336 [Q546K] (P42336 whole entry Q546K, the tested form may be a part, canonical isoform): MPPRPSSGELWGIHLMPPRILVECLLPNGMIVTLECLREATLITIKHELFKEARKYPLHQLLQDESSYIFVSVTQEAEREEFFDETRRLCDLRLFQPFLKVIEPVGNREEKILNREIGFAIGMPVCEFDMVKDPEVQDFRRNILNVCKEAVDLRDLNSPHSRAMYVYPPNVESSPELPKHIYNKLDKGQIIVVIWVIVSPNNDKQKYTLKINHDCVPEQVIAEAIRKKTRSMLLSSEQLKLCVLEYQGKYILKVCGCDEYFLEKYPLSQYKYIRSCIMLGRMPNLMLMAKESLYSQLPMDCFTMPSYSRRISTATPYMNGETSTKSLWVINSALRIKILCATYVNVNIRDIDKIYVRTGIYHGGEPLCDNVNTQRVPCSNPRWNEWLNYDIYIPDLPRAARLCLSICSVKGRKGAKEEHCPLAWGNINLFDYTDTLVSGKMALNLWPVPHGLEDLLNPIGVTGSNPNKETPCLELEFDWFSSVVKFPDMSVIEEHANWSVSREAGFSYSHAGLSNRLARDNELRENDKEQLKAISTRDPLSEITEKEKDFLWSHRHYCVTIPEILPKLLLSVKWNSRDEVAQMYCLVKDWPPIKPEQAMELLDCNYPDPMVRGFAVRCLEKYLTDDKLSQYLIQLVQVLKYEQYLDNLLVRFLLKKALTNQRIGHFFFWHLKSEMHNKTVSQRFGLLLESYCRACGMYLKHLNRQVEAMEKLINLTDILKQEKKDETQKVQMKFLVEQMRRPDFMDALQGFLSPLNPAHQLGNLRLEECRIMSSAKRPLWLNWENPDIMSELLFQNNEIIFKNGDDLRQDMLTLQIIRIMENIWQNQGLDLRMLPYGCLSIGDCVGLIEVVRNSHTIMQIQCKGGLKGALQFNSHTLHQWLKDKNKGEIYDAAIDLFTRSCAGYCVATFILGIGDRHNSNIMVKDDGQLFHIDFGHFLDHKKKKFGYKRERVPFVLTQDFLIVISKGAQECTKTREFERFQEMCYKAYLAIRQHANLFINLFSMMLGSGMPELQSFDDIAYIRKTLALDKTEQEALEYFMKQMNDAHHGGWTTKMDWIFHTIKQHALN
Sequence of Proto-oncogene tyrosine-protein kinase ROS (Homo sapiens) (P08922 whole entry, the tested form may be a part): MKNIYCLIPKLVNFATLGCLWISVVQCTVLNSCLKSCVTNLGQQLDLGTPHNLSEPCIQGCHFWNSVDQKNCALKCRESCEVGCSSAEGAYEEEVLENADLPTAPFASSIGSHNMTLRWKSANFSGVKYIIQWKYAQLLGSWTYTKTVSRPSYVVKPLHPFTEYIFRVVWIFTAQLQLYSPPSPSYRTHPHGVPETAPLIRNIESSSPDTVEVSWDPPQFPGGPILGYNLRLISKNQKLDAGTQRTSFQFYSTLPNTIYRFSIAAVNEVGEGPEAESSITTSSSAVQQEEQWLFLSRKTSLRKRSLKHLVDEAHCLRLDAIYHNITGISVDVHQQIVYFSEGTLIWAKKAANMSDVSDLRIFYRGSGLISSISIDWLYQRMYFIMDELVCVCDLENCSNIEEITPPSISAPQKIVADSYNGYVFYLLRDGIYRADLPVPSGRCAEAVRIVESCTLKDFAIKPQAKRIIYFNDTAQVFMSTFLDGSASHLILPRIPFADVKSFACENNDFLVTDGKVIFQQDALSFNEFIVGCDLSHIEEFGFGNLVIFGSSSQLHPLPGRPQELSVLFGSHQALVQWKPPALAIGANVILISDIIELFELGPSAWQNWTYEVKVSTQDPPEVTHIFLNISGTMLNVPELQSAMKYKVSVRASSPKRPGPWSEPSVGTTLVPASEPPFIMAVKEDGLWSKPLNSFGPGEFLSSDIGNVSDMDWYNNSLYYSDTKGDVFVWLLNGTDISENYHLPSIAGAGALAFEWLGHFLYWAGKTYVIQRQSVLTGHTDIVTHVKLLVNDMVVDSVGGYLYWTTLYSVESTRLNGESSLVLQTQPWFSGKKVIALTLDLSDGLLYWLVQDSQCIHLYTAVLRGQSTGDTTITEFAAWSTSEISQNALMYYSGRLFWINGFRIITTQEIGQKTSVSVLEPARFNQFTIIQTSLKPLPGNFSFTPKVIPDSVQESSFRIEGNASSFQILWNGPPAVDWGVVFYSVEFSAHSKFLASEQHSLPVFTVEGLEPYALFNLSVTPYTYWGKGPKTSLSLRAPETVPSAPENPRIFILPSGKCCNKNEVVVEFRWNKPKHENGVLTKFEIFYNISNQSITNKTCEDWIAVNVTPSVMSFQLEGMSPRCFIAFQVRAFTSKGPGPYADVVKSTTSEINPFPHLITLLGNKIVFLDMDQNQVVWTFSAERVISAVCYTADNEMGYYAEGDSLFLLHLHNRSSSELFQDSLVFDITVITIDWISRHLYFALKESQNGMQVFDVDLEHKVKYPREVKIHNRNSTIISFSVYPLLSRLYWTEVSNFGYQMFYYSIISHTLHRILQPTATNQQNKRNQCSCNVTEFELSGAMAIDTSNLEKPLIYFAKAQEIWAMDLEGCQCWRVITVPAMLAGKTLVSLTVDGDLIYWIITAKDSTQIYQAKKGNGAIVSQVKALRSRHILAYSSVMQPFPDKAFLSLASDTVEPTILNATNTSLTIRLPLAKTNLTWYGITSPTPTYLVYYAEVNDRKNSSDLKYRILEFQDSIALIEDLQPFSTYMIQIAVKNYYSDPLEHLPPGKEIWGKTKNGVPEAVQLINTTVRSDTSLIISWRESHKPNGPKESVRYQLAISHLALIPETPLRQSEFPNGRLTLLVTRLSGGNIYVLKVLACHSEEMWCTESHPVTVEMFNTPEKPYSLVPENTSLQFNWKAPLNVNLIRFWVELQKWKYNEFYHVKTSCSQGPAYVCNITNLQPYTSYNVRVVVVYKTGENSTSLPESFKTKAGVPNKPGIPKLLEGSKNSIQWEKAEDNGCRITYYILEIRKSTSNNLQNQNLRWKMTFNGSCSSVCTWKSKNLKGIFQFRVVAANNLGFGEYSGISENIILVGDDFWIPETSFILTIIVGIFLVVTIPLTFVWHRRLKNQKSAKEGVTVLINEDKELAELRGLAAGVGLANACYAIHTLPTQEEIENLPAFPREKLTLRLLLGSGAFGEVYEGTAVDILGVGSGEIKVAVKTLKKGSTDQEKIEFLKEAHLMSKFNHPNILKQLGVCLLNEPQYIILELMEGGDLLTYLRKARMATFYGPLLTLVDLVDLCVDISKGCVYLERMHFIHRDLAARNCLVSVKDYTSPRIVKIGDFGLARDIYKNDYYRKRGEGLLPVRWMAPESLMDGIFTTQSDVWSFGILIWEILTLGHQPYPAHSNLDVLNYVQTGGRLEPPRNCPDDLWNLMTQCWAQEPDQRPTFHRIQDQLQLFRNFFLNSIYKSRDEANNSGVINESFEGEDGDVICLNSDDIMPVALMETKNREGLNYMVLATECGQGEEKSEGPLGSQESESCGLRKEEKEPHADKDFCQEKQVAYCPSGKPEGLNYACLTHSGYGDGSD
Sequence of Hormonally up-regulated neu tumor-associated kinase (Homo sapiens) (P57058 whole entry, the tested form may be a part): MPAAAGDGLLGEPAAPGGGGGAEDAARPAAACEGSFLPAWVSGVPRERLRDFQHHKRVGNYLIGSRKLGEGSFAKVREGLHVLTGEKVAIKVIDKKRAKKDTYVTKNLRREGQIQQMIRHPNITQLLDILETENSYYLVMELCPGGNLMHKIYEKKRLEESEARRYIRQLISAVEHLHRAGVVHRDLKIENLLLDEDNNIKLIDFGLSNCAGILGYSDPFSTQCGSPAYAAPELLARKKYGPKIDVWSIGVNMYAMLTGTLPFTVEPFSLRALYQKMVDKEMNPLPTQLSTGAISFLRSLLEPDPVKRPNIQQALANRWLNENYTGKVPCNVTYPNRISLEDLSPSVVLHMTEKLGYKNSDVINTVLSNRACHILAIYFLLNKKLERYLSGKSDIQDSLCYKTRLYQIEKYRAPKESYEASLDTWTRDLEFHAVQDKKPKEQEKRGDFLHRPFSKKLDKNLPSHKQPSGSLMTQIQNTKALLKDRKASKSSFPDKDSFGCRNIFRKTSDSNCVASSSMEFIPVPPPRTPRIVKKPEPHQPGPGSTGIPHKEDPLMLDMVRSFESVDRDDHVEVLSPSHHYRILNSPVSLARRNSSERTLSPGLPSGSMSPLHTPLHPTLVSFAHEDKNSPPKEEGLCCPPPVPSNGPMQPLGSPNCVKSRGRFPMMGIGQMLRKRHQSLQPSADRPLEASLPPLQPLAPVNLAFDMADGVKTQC

| Structure (SMILES) | Activity [1] [%] | Activity [2] [%] | Activity [3] [%] | Activity [4] [%] | Activity [5] [%] | Activity [6] [%] | Activity [7] [%] | Activity [8] [%] | Activity [9] [%] | Activity [10] [%] | Activity [11] [%] | Activity [12] [%] | Activity [13] [%] | Activity [14] [%] | Activity [15] [%] | Activity [16] [%] | Activity [17] [%] | Activity [18] [%] | Activity [19] [%] | Activity [20] [%] | other results |
| --- | --- | --- | --- | --- | --- | --- | --- | --- | --- | --- | --- | --- | --- | --- | --- | --- | --- | --- | --- | --- | --- |
| CCC(=O)Nc1ccc(C(=O)Nc2ccc(Nc3ncc4c(n3)N(C)c3ccc(C)cc3C(=O)N4C)cc2)cc1 | 87 | 100 | 72 | 100 | 94 | 80 | 81 | 99 | 91 | 78 | 100 | 84 | 64 | 82 | 95 | 100 | 63 | 92 | 87 | 87 | Activity [21]: 78%; Activity [22]: 74%; Activity [23]: 90%; Activity [24]: 85%; Activity [25]: 91% |
| C=CC(=O)Nc1ccc(C(=O)Nc2ccc(Nc3ncc4c(n3)N(C)c3ccc(C)cc3C(=O)N4C)cc2)cc1 | 93 | 94 | 62 | 100 | 93 | 87 | 98 | 86 | 100 | 89 | 94 | 97 | 70 | 100 | 95 | 100 | 86 | 100 | 94 | 99 | Activity [21]: 77%; Activity [22]: 96%; Activity [23]: 94%; Activity [24]: 84%; Activity [25]: 100% |
